From PubChem BioAssay
Most compounds without a hit are left out; they make up all but 1.8% or so of the library.
STAT3 inh: inhibitors of IL-6 induced STAT3 signaling; U3A cells, IL-6 STAT3-luciferase reporter, luminescence; host cell line lacks STAT1; inhibition, % at 5.5 µM; hit rate 0.89% among 190,000; AID 862;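 active = inhibition above the mean inhibition across all screened compounds plus 3 SD, cut at about 44% in these data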;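 also: 0% = DMSO only wells and 100% = 100 µM nifuroxazide control wells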
PPC-1+TRAIL kill: compounds killing PPC-1 cancer cells with TRAIL present (potentiator screen, no TRAIL-free arm); PPC-1 cells + TRAIL, ATPLite viability luminescence; cell killing (% activity), % at 4 µM or 5 µM; hit rate 0.41% among 220,000; AID 1443;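 active = cell killing above 50% in the first pass at 4 µM, then a duplicate retest at 5 µM averaging 50% or more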;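 also: plate controls were cells with TRAIL plus DMSO for no effect and medium-only wells lacking cells for full effect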
STAT1 inh: inhibitors of IFN-gamma induced STAT1 signaling | NIH 3T3 STAT1-luciferase reporter, luminescence | inhibition, % at 5.5 µM | hit rate 0.35% among 200,000;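 active = inhibition above a set limit, the mean inhibition across all tested compounds plus 3 SD, cut at about 34% in these data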;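 also: 0% = IFN-gamma with DMSO and 100% = IFN-gamma with 300 µM nifuroxazide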
STAT3 act: STAT3 signaling activation; U3A cells, IL-6 STAT3-luciferase reporter, luminescence; 100% = signal with IL-6 EC80 alone; hit rate 0.91% among 190,000; AID 871; activation (% of control), % at 5.6 µM;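 active = activation above the screen-wide mean of compound activation plus 3 SD, cut at about 130% in these data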;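 also: 0% = background luminescence of wells with medium and substrate only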
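System – human U3A cells carrying STAT3-luciferase construct · Probe or stimulus – Interleukin-6, 33 ng/mL · Schedule – compound 1 h, then IL-6 6 h at 37 °C · Signal – luminescence from STAT3-driven luciferase reporter · Evaluation – percent of IL-6-only median luminescence · Benchmarks – IL-6-only high control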
TRAIL sens C8: sensitizes caspase-8 expressing cells to TRAIL; NB7+C8 cells + TRAIL, ATPlite viability luminescence; inhibition (viability loss, TRAIL sensitization), % at 10 µM; hit rate 1% among 360,000; AID 624354;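 active = compounds causing at least 50% loss of cell viability in the single-dose screen, relative to plate controls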
Active calls of the source: *.

How did CC1=CC2OC3CC4OC(=O)C=CC=CC(C(C)O)OCC(O)C(C)CC(=O)OCC2(CC1O)C4(C)C31CO1 (stereo not given) do in these assays?
TRAIL sens C8: 69.0*

How did CC(=O)c1cn(Cc2ccccc2F)c2ccccc12 do in these assays?
TRAIL sens C8: 25.8

Results for O=[N+]([O-])/C=C/c1c(Cl)cccc1Cl ?
TRAIL sens C8: 71.5*

How did CC=C(CC)C1(CC)C(=O)NC(=S)NC1=O do in these assays?
TRAIL sens C8: -0.6

How did Cc1[nH]nc2ccc(-c3cncc(OC[C@@H](N)Cc4c[nH]c5ccccc45)c3)cc12 do in these assays?
TRAIL sens C8: 90.1*

Results for CCOC(=O)C1(CCc2ccccc2)CCN(CC(O)CO)CC1 (stereo not given) ?
TRAIL sens C8: -6.3

What do the screens show for `CC(=O)OC(C)(C)/C=C/C(=O)C(C)(O)C1[C@H](O)C[C@@]2(C)C3CC=C4C(CC[C@@H](O)C4(C)C)[C@]3(CO)C(=O)C[C@]12C` (stereo not given in full)?
TRAIL sens C8: 53.1*

Results for Cc1ccccc1CN1Cc2cnnn2-c2ccccc2C1C#N (stereo not given) ?
TRAIL sens C8: 49.5*

How did CN(C)C(=O)Oc1cccc(-c2cn3cc(Cl)ccc3n2)c1 do in these assays?
STAT3 inh: 3.7; PPC-1+TRAIL kill: 39.7; STAT1 inh: -24.7; STAT3 act: 97.1; TRAIL sens C8: 42.9

How did CC(O)C1C=CC=CC(=O)OC2CC3OC4C5OC5(C)CCC4(COC(=O)C4OC4(C)C(O)CO1)C2(C)C31CO1 (stereo not given) do in these assays?
TRAIL sens C8: 60.8*

What do the screens show for `COC(=O)C1=C(c2cccc(OC)c2OC)C[C@@H]2CC[C@H]1N2C(=O)NCc1ccco1`?
TRAIL sens C8: -6.7

Results for Cc1ccccc1C(=O)N1Cc2cnnn2-c2ccccc2C1C#N (stereo not given) ?
TRAIL sens C8: 8.4

Results for CCN(CC)c1ccc(/C=C/[N+](=O)[O-])cc1 ?
STAT3 inh: -2.0; PPC-1+TRAIL kill: 3.9; STAT1 inh: -14.6; STAT3 act: 106.2; TRAIL sens C8: 10.2

Results for CC(=O)OC1C(O)C(C)OC(OC2C(OC(=O)C3CCC4C(C3)OC3(CC(OC(=O)/C=C/c5ccccc5)C(C)CO3)C43CO3)OC(C)C(O)C2OC(C)=O)C1O (stereo not given) ?
TRAIL sens C8: 63.7*

Results for O=c1[nH]c(=S)[nH]c(O)c1/C=N/N1CCOCC1 ?
PPC-1+TRAIL kill: 5.1; TRAIL sens C8: -15.7

What do the screens show for `O=[N+]([O-])c1ccc(C2C3C(c4ccccc4)=NC4(CCCC4)N32)cc1` (stereo not given)?
STAT3 inh: 11.8; PPC-1+TRAIL kill: 14.4; STAT1 inh: 15.8; STAT3 act: 93.5; TRAIL sens C8: 5.5

What do the screens show for `Cc1nn(Cc2ccc(Cl)cc2Cl)c(Cl)c1C(=O)O`?
STAT3 inh: -0.3; PPC-1+TRAIL kill: 23.3; STAT1 inh: -7.8; STAT3 act: 101.5; TRAIL sens C8: -1.8

Results for Cc1ccc(NC(=O)CN2C(=O)CN=C(c3ccccc3)c3cc(Cl)ccc32)cc1 ?
STAT3 inh: 3.0; PPC-1+TRAIL kill: 9.8; STAT1 inh: -4.7; STAT3 act: 104.9; TRAIL sens C8: 57.0*

How did CN(C)C(=O)Oc1ccc(-c2cn3cc(Cl)ccc3n2)cc1 do in these assays?
STAT3 inh: 42.5; PPC-1+TRAIL kill: 53.5*; STAT1 inh: -47.2; STAT3 act: 66.3; TRAIL sens C8: 76.0*

What do the screens show for `N=c1c2c(n(Cc3ccc(Cl)cc3Cl)c3c1CCC3)CCCC2`?
STAT3 inh: 51.0*; PPC-1+TRAIL kill: 2.3; STAT1 inh: 25.4; STAT3 act: 61.3; TRAIL sens C8: 29.1

Results for CC(=O)OC(C)(C)/C=C/C(=O)[C@](C)(O)[C@H]1[C@H](O)C[C@@]2(C)[C@@H]3CC=C4[C@H](C[C@H](O)C(=O)C4(C)C)[C@]3(C)C(=O)C[C@]12C ?
STAT3 inh: 19.5; PPC-1+TRAIL kill: 50.1*; STAT1 inh: -15.1; STAT3 act: 81.3; TRAIL sens C8: 31.6

Results for CC1=CC2/C=C(\C)CCC(O)C(O)/C=C/C(=O)C23C(=O)NC(CC(C)C)C3C1C (stereo not given) ?
PPC-1+TRAIL kill: 4.2; STAT1 inh: -11.5; TRAIL sens C8: 90.5*

Results for CN(C)c1ccc(/C=C/C=C/c2sc3ccccc3[n+]2C)cc1 ?
PPC-1+TRAIL kill: 45.4; TRAIL sens C8: 33.2

Results for COC1C(C)OC(OC2CC(C)(O)Cc3cc4c(c(O)c32)C(=O)c2c(O)cc3c(c2C4=O)OC2OC3(C)C(O)C(N(C)C)C2O)C(OC)C1(C)OC (stereo not given) ?
TRAIL sens C8: 36.7

What do the screens show for `C=C(C)CSc1nnc([C@@H](N)Cc2c[nH]c3ccccc23)o1`?
STAT3 inh: 15.9; PPC-1+TRAIL kill: -3.4; STAT1 inh: 6.1; STAT3 act: 89.9; TRAIL sens C8: -10.4

How did COc1ccc(CN2C(=O)NC(=O)/C(=C/c3ccc([N+](=O)[O-])s3)C2=O)cc1 do in these assays?
PPC-1+TRAIL kill: -8.6; TRAIL sens C8: 10.6

Results for CC(=O)OC1C(=O)OCC23CCC4(C)OC4C2OC2CC(OC(=O)C=CC=CC(=O)OCCC1C)C3(C)C21CO1 (stereo not given) ?
TRAIL sens C8: 64.3*

Results for CN(C)c1ccc(/C=C/c2cc[n+](C)c3ccccc23)cc1 ?
STAT3 inh: 72.2*; PPC-1+TRAIL kill: 43.8; STAT1 inh: 26.1; STAT3 act: 42.8; TRAIL sens C8: 44.7

Results for CC(=O)OC1(C)CC(C)C(=O)C(C(O)CC2CC(=O)NC(=O)C2)C1 (stereo not given) ?
TRAIL sens C8: 73.7*

What do the screens show for `CN(C)c1ccc(NC(=O)CN2C(=O)CN=C(c3ccccc3)c3cc(Cl)ccc32)cc1`?
STAT3 inh: 2.0; PPC-1+TRAIL kill: 12.3; STAT1 inh: -1.7; STAT3 act: 105.7; TRAIL sens C8: -8.4

How did C[C@@H]1C[C@@H]([C@H](O)CC2CC(=O)NC(=O)C2)C(=O)[C@@H](C)C1 do in these assays?
TRAIL sens C8: 30.4

Results for CC1=CC2OC3CC4OC(=O)C=CC=CC(=O)OCCC(C)C(O)C(=O)OCC2(CC1O)C4(C)C31CO1 (stereo not given) ?
TRAIL sens C8: 72.5*

Results for Cc1ncc(CN2CCCC(C(=O)c3ccc(C(C)(C)C)cc3)C2)s1 (stereo not given) ?
STAT3 inh: 2.6; PPC-1+TRAIL kill: 38.1; STAT1 inh: 0.3; STAT3 act: 102.8; TRAIL sens C8: 15.1

What do the screens show for `C/C1=C\[C@@H](C)C/C=C/[C@H]2[C@@H]3O[C@]3(C)[C@@H](C)[C@H]3[C@H](Cc4c[nH]c5ccccc45)NC(=O)[C@]32C(=O)/C=C/C(=O)[C@@H]1O`?
PPC-1+TRAIL kill: 15.9; STAT1 inh: 14.2; TRAIL sens C8: 30.4
